# How the values were obtained:
# [1] = target: Tau-tubulin kinase 1 (Homo sapiens) (UniProt Q5TCY1); experiment: Inhibition of human recombinant TTBK1 at 500 nM in presence of ATP by radiometric assay relative to control
# [2] = target: T1, Bone morphogenetic protein receptor type-2 (Homo sapiens) (UniProt Q13873); experiment: Inhibition of human recombinant BMPR2 at 500 nM in presence of ATP by radiometric assay relative to control
# T1 sequence (whole entry): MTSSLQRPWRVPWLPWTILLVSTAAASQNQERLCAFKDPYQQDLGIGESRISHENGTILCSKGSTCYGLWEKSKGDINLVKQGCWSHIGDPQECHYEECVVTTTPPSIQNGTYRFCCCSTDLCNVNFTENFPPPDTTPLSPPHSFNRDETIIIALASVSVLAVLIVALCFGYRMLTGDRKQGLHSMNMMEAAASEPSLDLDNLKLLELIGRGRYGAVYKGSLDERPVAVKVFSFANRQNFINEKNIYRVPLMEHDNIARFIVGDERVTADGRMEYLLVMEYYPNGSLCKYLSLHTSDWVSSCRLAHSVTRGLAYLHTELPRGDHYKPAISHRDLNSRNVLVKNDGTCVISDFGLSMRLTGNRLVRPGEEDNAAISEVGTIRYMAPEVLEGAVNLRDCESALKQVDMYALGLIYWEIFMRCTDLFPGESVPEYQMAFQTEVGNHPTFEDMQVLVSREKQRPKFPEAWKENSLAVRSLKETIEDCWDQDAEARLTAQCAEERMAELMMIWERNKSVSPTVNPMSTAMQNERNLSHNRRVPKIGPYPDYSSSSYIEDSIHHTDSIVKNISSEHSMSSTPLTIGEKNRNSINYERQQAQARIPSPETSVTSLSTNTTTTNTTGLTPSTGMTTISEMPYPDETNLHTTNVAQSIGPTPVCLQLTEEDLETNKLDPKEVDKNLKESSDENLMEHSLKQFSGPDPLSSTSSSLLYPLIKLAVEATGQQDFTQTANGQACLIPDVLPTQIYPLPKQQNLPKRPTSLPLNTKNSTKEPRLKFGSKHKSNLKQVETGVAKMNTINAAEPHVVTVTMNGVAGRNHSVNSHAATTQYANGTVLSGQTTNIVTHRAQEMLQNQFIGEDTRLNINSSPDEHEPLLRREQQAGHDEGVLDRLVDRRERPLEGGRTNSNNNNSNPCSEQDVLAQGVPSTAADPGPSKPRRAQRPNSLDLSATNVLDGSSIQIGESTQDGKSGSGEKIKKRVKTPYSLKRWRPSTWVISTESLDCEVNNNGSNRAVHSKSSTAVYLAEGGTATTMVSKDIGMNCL
# Outline: (§1)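 Part of a radiometric in vitro activity panel of 327 recombinant human kinases. Each kinase was tested in duplicate at one inhibitor concentration. Activity remaining was expressed as a percentage of the vehicle control, and percent inhibition was taken as 100 minus that value.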
# [3] = target: RAC-gamma serine/threonine-protein kinase (Homo sapiens) (UniProt Q9Y243); experiment: Inhibition of human recombinant AKT3 at 500 nM in presence of ATP by radiometric assay relative to control
# Outline: (§2)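 Panel of 327 recombinant human kinases in radiometric activity assays, each screened in duplicate at a single inhibitor concentration; percent activity remaining relative to vehicle control, percent inhibition taken as 100 minus activity remaining.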
# [4] = target: T2, Beta-adrenergic receptor kinase 1 (Homo sapiens) (UniProt P25098); experiment: Inhibition of human recombinant BARK1 at 15 nM in presence of ATP by radiometric assay relative to control; outline: as §1
# T2 sequence (whole entry): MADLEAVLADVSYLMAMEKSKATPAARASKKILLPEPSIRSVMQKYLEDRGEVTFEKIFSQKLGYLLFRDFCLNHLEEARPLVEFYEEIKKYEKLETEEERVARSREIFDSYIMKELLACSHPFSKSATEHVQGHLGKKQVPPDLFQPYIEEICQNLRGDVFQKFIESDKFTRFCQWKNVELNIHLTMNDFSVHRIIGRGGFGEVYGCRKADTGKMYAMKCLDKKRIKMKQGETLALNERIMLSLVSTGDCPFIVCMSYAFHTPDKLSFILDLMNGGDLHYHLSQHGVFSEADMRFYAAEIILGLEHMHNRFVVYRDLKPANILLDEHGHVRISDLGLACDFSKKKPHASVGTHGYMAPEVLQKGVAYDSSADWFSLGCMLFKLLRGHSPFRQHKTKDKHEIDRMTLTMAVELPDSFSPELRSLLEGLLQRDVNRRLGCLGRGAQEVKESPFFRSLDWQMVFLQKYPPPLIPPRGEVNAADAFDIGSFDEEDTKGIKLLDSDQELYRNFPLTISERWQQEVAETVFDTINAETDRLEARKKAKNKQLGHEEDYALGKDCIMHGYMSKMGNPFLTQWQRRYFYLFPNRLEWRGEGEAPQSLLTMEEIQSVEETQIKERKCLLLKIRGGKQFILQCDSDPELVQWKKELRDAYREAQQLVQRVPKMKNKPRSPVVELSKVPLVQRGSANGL
# [5] = organism: Homo sapiens; experiment: Inhibition of human recombinant ABL at 15 nM in presence of ATP by radiometric assay relative to control; outline: as §2
# [6] = target: Mitogen-activated protein kinase 1 (Homo sapiens) (UniProt P28482); experiment: Inhibition of human recombinant Erk2 at 40 nM in presence of ATP by radiometric assay relative to control
# [7] = target: Vascular endothelial growth factor receptor 3 (Homo sapiens) (UniProt P35916); experiment: Inhibition of human recombinant FLT4 at 40 nM related to control ULK1
# [8] = target: Ribosomal protein S6 kinase alpha-3 (Homo sapiens) (UniProt P51812); experiment: Inhibition of human recombinant RSK2 at 40 nM in presence of ATP by radiometric assay relative to control
# Ribosomal protein S6 kinase alpha-3 (Homo sapiens), sequence (P51812 whole entry): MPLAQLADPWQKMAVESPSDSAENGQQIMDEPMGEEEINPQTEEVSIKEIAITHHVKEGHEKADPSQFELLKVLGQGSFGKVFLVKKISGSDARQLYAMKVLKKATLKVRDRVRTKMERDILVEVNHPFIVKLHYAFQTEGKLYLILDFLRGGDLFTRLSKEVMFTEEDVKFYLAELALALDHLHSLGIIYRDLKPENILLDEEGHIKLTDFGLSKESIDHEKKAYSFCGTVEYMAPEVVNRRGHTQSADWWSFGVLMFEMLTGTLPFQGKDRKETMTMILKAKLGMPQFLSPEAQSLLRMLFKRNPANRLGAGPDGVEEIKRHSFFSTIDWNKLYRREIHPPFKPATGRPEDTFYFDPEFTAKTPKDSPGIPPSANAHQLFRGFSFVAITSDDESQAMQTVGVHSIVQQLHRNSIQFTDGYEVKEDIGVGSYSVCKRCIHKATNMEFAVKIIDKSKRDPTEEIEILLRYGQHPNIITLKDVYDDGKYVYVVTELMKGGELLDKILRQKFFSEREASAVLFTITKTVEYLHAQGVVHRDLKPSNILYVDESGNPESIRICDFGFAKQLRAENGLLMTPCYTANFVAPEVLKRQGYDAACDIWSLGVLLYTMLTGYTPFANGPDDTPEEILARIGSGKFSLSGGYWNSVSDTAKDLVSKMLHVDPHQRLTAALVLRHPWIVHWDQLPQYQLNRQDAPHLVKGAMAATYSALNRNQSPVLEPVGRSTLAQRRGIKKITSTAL
# RAC-gamma serine/threonine-protein kinase (Homo sapiens), sequence (Q9Y243 whole entry): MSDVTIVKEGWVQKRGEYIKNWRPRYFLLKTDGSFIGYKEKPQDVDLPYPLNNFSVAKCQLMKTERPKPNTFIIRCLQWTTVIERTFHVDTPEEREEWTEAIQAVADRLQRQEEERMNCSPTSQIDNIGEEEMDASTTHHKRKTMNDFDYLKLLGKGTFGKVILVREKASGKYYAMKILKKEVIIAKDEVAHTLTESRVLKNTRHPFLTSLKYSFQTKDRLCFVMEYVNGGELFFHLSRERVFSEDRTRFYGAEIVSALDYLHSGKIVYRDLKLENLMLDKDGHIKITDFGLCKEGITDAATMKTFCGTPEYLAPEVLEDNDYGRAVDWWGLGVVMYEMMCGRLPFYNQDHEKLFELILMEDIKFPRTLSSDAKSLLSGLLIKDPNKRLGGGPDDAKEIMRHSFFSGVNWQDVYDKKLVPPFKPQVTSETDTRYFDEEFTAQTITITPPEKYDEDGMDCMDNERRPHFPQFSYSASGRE
# Mitogen-activated protein kinase 1 (Homo sapiens), sequence (P28482 whole entry): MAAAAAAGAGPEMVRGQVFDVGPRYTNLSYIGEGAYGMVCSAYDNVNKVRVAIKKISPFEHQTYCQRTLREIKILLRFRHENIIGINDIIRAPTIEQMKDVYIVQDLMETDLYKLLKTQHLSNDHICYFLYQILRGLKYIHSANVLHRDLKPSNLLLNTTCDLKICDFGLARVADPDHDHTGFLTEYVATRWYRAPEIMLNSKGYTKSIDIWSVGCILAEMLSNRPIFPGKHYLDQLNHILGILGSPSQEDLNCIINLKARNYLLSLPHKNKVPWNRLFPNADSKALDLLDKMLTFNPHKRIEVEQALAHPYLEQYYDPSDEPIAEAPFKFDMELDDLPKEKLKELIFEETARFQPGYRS
# Vascular endothelial growth factor receptor 3 (Homo sapiens), sequence (P35916 whole entry): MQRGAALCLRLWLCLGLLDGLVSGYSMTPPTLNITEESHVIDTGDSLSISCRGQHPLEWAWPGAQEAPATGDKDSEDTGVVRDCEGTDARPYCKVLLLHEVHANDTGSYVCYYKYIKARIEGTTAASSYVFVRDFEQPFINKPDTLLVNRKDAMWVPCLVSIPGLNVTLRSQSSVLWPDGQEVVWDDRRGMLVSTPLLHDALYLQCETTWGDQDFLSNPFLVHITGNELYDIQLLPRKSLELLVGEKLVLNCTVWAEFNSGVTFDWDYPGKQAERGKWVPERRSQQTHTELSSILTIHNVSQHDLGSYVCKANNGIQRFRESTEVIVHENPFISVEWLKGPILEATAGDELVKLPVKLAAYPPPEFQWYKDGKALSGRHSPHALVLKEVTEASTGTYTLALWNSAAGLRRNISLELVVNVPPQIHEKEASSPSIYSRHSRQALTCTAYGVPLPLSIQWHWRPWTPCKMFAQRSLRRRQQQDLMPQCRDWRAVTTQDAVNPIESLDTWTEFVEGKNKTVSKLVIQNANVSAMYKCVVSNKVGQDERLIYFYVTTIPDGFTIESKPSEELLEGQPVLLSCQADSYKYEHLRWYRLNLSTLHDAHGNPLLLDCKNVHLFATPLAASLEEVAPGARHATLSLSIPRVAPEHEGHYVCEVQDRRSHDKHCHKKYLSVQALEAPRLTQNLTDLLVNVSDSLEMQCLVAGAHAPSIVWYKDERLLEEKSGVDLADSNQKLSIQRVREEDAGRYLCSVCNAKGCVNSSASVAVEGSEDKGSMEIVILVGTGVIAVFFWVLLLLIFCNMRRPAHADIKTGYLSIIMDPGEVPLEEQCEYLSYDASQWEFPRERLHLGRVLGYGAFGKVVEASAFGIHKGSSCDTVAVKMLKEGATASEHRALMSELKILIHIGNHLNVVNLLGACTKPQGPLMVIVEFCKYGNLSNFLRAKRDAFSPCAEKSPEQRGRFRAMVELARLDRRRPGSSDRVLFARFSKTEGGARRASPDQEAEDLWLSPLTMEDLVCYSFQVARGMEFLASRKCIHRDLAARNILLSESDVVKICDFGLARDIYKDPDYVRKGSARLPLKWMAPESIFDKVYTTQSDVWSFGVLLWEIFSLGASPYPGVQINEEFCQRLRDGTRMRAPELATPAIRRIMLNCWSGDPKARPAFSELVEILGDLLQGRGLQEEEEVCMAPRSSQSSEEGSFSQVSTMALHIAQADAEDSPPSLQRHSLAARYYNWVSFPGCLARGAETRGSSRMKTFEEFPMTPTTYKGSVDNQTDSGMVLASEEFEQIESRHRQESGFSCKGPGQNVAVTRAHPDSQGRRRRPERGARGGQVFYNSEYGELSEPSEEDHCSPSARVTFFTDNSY
# Tau-tubulin kinase 1 (Homo sapiens), sequence (Q5TCY1 whole entry): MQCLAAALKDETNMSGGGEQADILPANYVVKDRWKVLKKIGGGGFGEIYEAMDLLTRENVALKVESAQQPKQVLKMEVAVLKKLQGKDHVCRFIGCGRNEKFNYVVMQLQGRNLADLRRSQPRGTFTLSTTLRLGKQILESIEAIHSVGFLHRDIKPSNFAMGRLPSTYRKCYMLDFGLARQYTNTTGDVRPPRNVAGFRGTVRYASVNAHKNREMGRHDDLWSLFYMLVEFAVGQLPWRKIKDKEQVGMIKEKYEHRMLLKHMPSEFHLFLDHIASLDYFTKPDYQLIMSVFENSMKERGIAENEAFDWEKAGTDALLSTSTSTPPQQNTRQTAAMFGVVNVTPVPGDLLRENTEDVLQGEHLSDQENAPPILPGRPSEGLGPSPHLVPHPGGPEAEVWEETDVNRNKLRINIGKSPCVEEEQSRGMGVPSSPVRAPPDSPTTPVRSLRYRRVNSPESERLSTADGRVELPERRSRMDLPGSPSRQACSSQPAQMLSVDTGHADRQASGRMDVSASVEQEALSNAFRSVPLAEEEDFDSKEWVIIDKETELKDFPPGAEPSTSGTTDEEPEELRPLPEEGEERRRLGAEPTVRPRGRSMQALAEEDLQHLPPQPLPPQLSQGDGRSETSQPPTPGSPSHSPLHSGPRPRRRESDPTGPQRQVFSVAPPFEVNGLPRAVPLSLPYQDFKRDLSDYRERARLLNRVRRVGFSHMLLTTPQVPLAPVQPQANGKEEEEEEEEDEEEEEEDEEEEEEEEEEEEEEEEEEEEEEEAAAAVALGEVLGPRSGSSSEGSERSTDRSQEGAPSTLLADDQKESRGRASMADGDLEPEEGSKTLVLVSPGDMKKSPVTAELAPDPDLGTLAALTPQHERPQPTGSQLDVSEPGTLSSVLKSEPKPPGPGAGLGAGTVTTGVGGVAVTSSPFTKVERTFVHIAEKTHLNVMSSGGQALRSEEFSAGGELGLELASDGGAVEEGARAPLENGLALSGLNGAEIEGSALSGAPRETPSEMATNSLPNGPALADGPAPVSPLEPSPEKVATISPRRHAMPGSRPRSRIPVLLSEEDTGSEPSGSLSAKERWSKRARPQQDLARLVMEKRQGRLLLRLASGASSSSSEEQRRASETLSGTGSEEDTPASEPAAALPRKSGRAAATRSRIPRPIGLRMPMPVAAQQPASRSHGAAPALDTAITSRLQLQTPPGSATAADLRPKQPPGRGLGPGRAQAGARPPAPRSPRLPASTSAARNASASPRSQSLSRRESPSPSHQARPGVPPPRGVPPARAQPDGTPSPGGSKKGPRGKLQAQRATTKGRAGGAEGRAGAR
smiles,measurement,setting,value
CNC(=O)c1ccccc1Oc1nc(Nc2cc(OC)c(OC)c(OC)c2)ncc1Br,inhibition,[1],1%
same,inhibition,[2],0%
same,inhibition,[3],5%
CC(C)[C@H](NC(=O)c1cc(-c2cnn3cc(-c4ccc(OCCN5CCCCC5)cc4)cnc23)cs1)C(F)(F)F,inhibition,[4],0%
same,inhibition,[5],82%
O=C(N[C@@H](C1CC1)C(F)(F)F)c1cc(-c2cnn3cc(-c4ccc(F)cc4)cnc23)cs1,inhibition,[6],0%
same,fold change (FC),[7],0.26
same,inhibition,[8],0%

# From ChEMBL document CHEMBL5653631, “A Potent and Selective ULK1 Inhibitor Suppresses Autophagy and Sensitizes Cancer Cells to Nutrient Stress” (iScience, 2018)
